According to ChEMBL document CHEMBL1157310, “Cytotoxic oxylipins from a marine sponge Topsentia sp” (2006):
Converted amounts (≈) assume the structure as drawn.

Key:
Assay type in all cases: functional
Details in all cases: read-out: ED50 (the source's name)
[1] = system: HCT-15; assay: Cytotoxicity against human HCT15 cells
How it was run: (§1)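 Human tumour cell lines of stated origin: SK-MEL-2 from skin cancer, XF498 from CNS cancer, HCT 15 from colon cancer.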

[2] = system: XF498; assay: Cytotoxicity against human XF498 cells; how it was run: as §1
[3] = system: SK-OV-3; assay: Cytotoxicity against human SK-OV-3 cells
[4] = system: SK-MEL-2; assay: Cytotoxicity against human SK-MEL-2 cells; how it was run: as §1
[5] = system: A549; assay: Cytotoxicity against human A549 cells

Question: Which EC50 [1] does the source give for `COc1cccc2c1C(=O)c1c(O)c3c(c(O)c1C2=O)C[C@@](O)(C(=O)CO)C[C@@H]3O[C@H]1C[C@H](N)[C@H](O)[C@H](C)O1` [DOXORUBICIN] here?
Answer: The EC50 was 0.06 µg/mL (≈ 0.11 µM).

Question: And the EC50 [2]?
Answer: The EC50 was 0.06 µg/mL (≈ 0.11 µM).

Question: What about the EC50 [3] of the same compound?
Answer: The EC50 was 0.13 µg/mL (≈ 0.239 µM).

Question: What about the EC50 [4] of the same compound?
Answer: The EC50 was 0.04 µg/mL (≈ 0.0736 µM).

Question: What about the EC50 [5] of the same compound?
Answer: Its EC50 is 0.04 µg/mL (≈ 0.0736 µM).
